Measured values reported in ChEMBL document CHEMBL1122807, “2-Substituted thiazolidine-4(R)-carboxylic acids as prodrugs of L-cysteine. Protection of mice against acetaminophen hepatotoxicity” (1984).

How the values were obtained:
Mus musculus [1] = assay: Compound was evaluated for its protective activity against acetaminophen (750 mg ([…]) /kg) toxicity, given intraperitoneally in mice and the number of animals with liver necrosis was determined after 3h; assay type: functional
In short: (§1)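 Overnight-fasted (16 h) Swiss-Webster mice received acetaminophen 750 mg/kg ip, then test agent 2.45 mmol/kg ip 0.5 h later. Agents were made at 15 mg/mL in sterile 0.1 N NaHCO3 (one in sterile water), pH 6.5–7.5, and used within 1 h. Liver sections from the first 18 animals per agent were coded and graded 0 to 4+ blind. Results pooled from ≥3 replicate experiments.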

Mus musculus [2] = assay: Compound was evaluated for its protective activity against acetaminophen (750 mg ([…]) /kg) toxicity, given intraperitoneally in mice and the number of animals with liver necrosis was determined
Mus musculus [3] = assay: Compound was evaluated for its protective activity against acetaminophen (750 mg ([…]) /kg) toxicity, given intraperitoneally in mice and the number of animals with liver necrosis was determined after 0h; assay type: functional
Mus musculus [4] = assay: Compound was evaluated for its protective activity against acetaminophen (750 mg ([…]) /kg) toxicity, given intraperitoneally in mice and the number of animals with liver necrosis was determined after 2 hr; assay type: functional; in short: as §1
Mus musculus [5] = assay: Compound was evaluated for its protective activity against acetaminophen (750 mg ([…]) /kg) toxicity, given intraperitoneally in mice and the survival of the mice was determined at 48 h; 23/26; assay type: functional
In short: (§2)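 Swiss-Webster mice were fasted overnight (16 h) before use. Test compound, made up as a 15 mg/mL solution in sterile 0.1 N NaHCO3 (pH 6.5–7.5) and used within 1 h of preparation, was given at 2.45 mmol/kg ip 0.5 h after acetaminophen ip. Survivors were counted at 48 h. Counts are cumulative over at least three replicate experiments run at different times.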

Mus musculus [6] = assay: Compound was evaluated for its protective activity against acetaminophen (750 mg ([…]) /kg) toxicity, given intraperitoneally in mice and the survival of the mice was determined at 48 h; 0/18; assay type: functional; in short: as §2
Mus musculus [7] = assay: Compound was evaluated for its protective activity against acetaminophen (750 mg ([…]) /kg), given intraperitoneally) in mice and the number of animals with liver necrosis was determined after 3h; assay type: functional; in short: as §1
Mus musculus [8] = assay: Compound was evaluated for its protective activity against acetaminophen (750 mg ([…]) /kg) toxicity, given intraperitoneally in mice and the survival of the mice was determined at 48 h; 13/24; assay type: functional; in short: as §2
Mus musculus [9] = assay: Compound was evaluated for its protective activity against acetaminophen (750 mg ([…]) /kg) toxicity, given intraperitoneally in mice and the number of animals with liver necrosis was determined after 1 hr; assay type: functional
Mus musculus [10] = assay: Compound was evaluated for its protective activity against acetaminophen (750 mg ([…]) /kg) toxicity, given intraperitoneally in mice and the survival of the mice was determined at 48 h; 24/24; assay type: functional; in short: as §2
Mus musculus [11] = assay: Compound was evaluated for its protective activity against acetaminophen (750 mg ([…]) /kg) toxicity, given intraperitoneally in mice and the survival of the mice was determined at 48 h; 19/24; assay type: functional; in short: as §2
Mus musculus [12] = assay: Compound was evaluated for its protective activity against acetaminophen (750 mg ([…]) /kg) toxicity, given intraperitoneally in mice and the survival of the mice was determined at 48 h; 30/30; assay type: functional; in short: as §2
Mus musculus [13] = organism: Mus musculus; assay: Compound was evaluated for the excretion of 14CO2 (carbon dioxide) in expired air of mice and the activity was determined as percent of dose excreted as 14CO2 at following time intervals - 12-16 h; assay type: functional
In short: (§3)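 Mice were dosed with thiazolidine carrying 14C at ring C-2 and the methyl carbon. Expired 14CO2 was trapped, and the trap was changed at 4, 8, 12, 16 and 24 h. Aliquots were counted by liquid scintillation against an aqueous Na2 14CO3 standard and expressed as percent of dose. The experiment was repeated in a second mouse (24 g, 2.57 mmol/kg).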

Mus musculus [14] = organism: Mus musculus; assay: Compound was evaluated for the excretion of 14CO2 (carbon dioxide) in expired air of mice and the activity was determined as percent of dose excreted as 14CO2 at following time intervals - 4-8h; assay type: functional; in short: as §3
Mus musculus [15] = organism: Mus musculus; assay: Compound was evaluated for the excretion of 14CO2 (carbon dioxide) in expired air of mice and the activity was determined as percent of dose excreted as 14CO2 at following time intervals - 16-24h; assay type: functional; in short: as §3
Mus musculus [16] = assay: Compound was evaluated for its protective activity against acetaminophen (750 mg ([…]) /kg) toxicity, given intraperitoneally in mice and the survival of the mice was determined at 48 h; 28/30; assay type: functional
Mus musculus [17] = organism: Mus musculus; assay: Compound was evaluated for the excretion of 14CO2 (carbon dioxide) in expired air of mice and the activity was determined as percent of dose excreted as 14CO2 at following time intervals - 8-12h; assay type: functional; in short: as §3
Mus musculus [18] = organism: Mus musculus; assay: Compound was evaluated for the excretion of 14CO2 (carbon dioxide) in expired air of mice and the activity was determined as percent of dose excreted as 14CO2 at following time intervals - 0-4 hr; assay type: functional; in short: as §3
Mus musculus [19] = assay: Compound was evaluated for its protective activity against acetaminophen (750 mg ([…]) /kg) toxicity, given intraperitoneally in mice and the survival of the mice was determined at 48 h; 17/17; assay type: functional

Compound | No. of animals with liver necrosis (Mus musculus [1]) | No. of animals with liver necrosis (Mus musculus [2]) | No. of animals with liver necrosis (Mus musculus [3]) | No. of animals with liver necrosis (Mus musculus [4]) | No. of animals with liver necrosis (Mus musculus [9]) | also measured
O=C(O)[C@@H]1CSC(c2ccccc2)N1 (some centres undefined) | 6 | 2 | 7 | 3 | – | Survival (Mus musculus [5]): 23
CC1N[C@@H](C(=O)O)CS1 (some centres undefined) | – | 17 | – | – | – | Survival (Mus musculus [6]): 0; No. of animals with liver necrosis (Mus musculus [7]): 1
O=C(O)[C@@H]1CSC(c2ccncc2)N1 (some centres undefined) | 5 | 6 | 2 | 1 | 4 | Survival (Mus musculus [8]): 13
CCCCCC1N[C@H](C(=O)O)CS1 (some centres undefined) | – | – | 16 | – | 2 | Survival (Mus musculus [10]): 24
CCC1N[C@H](C(=O)O)CS1 (some centres undefined) | 3 | 6 | 3 | 3 | 3 | Survival (Mus musculus [11]): 19
CCCC1N[C@H](C(=O)O)CS1 (some centres undefined) | – | 2 | 9 | 1 | 6 | Survival (Mus musculus [12]): 30
CC1N[C@H](C(=O)O)CS1 (some centres undefined) | – | 1 | 17 | – | – | Of dose excreted (Mus musculus [13]): 2.9%; Of dose excreted (Mus musculus [14]): 7%; Of dose excreted (Mus musculus [15]): 3.7%; Survival (Mus musculus [16]): 28; Of dose excreted (Mus musculus [17]): 4.3%; Of dose excreted (Mus musculus [18]): 61.9%
CC(=O)N[C@@H](CS)C(=O)O [ACETYLCYSTEINE] | – | – | 15 | – | 2 | Survival (Mus musculus [19]): 17
